According to ChEMBL document CHEMBL2321674, “Design, synthesis and biological evaluation of sulfur-containing 1,1-bisphosphonic acids as antiparasitic agents” (Eur J Med Chem, 2013):

What was measured:
Vero = experiment: Cytotoxicity against african green monkey Vero cells assessed as cell viability at 25 uM; type: cell-based; settings: chlorocebus sabaeus
Toxoplasma gondii = experiment: Antiparasitic activity against Toxoplasma gondii tachyzoite expressing red fluorescence protein assessed as growth inhibition by fluorescence plate reader; type: functional; settings: read-out: ED50 (the source's name)
Method in brief: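 T. gondii tachyzoites expressing red fluorescent protein, filtered (3 μm) and needle-passed, inoculated at 10^4/well onto confluent hTerT monolayers in DMEM-HG with 1% FBS, 2 mM glutamine, 1 mM pyruvate, serial drug dilutions; 37 °C, 5% CO2, fluorescence read daily from bottom (ex 510/em 540 nm).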

[1] = molecular target: T1, Farnesyl diphosphate synthase (Toxoplasma gondii, UniProt Q197X6); experiment: Inhibition of Toxoplasma gondii farnesyl diphosphate synthase assessed as incorporation of [4-14C]IPP measured at 37 degC
T1 sequence (Q197X6 whole entry): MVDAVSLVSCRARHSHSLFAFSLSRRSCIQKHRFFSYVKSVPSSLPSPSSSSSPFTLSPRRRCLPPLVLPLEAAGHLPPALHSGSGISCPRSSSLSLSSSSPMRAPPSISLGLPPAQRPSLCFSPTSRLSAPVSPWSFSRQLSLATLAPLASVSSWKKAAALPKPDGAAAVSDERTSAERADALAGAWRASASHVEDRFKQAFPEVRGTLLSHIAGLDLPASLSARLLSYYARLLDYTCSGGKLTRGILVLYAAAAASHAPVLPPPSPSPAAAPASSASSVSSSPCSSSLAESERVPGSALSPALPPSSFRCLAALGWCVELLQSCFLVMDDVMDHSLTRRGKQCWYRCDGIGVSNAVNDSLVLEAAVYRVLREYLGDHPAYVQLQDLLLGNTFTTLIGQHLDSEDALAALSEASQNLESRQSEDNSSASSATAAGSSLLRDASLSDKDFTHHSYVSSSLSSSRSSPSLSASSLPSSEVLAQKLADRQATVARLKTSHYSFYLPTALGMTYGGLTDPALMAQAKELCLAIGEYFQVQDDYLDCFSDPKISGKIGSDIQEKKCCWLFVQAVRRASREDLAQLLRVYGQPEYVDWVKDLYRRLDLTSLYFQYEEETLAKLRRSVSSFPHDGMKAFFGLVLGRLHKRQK

Trypanosoma cruzi = experiment: Antiparasitic activity against Trypanosoma cruzi amastigotes infected in gamma-irradiated vero cells assessed as growth inhibition measured after 3 days by fluorescence assay; type: functional; settings: light or radiation study, 72 h, read-out: ED50 (the source's name)
[2] = molecular target: T2, Farnesyl diphosphate synthase (Trypanosoma cruzi, UniProt Q8WS26); experiment: Inhibition of Trypanosoma cruzi farnesyl diphosphate synthase assessed as incorporation of [4-14C]IPP measured at 37 degC
T2 sequence (Q8WS26 whole entry): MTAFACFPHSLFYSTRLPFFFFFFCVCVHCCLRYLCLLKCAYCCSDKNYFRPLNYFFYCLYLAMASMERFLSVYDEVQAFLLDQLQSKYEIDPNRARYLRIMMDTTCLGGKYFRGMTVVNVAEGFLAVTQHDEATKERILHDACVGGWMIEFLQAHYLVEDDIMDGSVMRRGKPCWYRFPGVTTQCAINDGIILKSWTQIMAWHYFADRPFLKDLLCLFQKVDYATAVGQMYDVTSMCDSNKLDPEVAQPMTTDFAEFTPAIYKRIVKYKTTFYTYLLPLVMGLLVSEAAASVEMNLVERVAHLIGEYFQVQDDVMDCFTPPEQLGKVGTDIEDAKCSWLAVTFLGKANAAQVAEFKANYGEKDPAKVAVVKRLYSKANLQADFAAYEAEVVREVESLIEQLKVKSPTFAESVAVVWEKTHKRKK

[3] = Cytotoxicity against hTerT cells assessed as growth inhibition measured at > 200 uM after 3 to 4 days by Alamar Blue assay; type: cell-based; settings: human
Method in brief: (§1)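 Non-irradiated confluent hTERT cells in phenol-red-free high-glucose DMEM with 10% Cosmic Calf Serum, washed, serial drug dilutions in quadruplicate, 35 °C, 7% CO2 for 3–4 days. AlamarBlue at 10% of culture volume, 6 h at 35 °C, absorbance at 570 and 600 nm. Percent growth inhibition = 100 minus percent reduction difference versus untreated control; DMSO as toxicity control.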

[4] = Cytotoxicity against hTerT cells assessed as growth inhibition measured at > 1000 uM after 3 to 4 days by Alamar Blue assay; type: cell-based; settings: human; method in brief: as §1
[5] = Cytotoxicity against hTerT cells assessed as growth inhibition measured at >= 500 uM after 3 to 4 days by Alamar Blue assay; type: cell-based; settings: human; method in brief: as §1

Structure (SMILES): CCCCCCCC[S+]([O-])CC(P(=O)(O)O)P(=O)(O)O (stereo not drawn)
- Activity (Vero): Non-toxic
- EC50 (Toxoplasma gondii): 3 µM
- IC50 [1]: 0.016 µM
- EC50 (Trypanosoma cruzi): > 20 µM
- IC50 [2]: > 10 µM

Structure (SMILES): CCCCCCCSCC(P(=O)(O)O)P(=O)(O)O
- Activity (Vero): Non-toxic
- Activity [3]: Non-toxic
- EC50 (Toxoplasma gondii): 0.97 µM
- IC50 [1]: 0.069 µM
- EC50 (Trypanosoma cruzi): > 20 µM
- IC50 [2]: > 10 µM

Structure (SMILES): CCCCCSCC(P(=O)(O)O)P(=O)(O)O
- Activity (Vero): Non-toxic
- EC50 (Toxoplasma gondii): > 10 µM
- IC50 [1]: 0.11 µM
- EC50 (Trypanosoma cruzi): > 20 µM
- IC50 [2]: > 10 µM

Structure (SMILES): CCCCCCC[S+]([O-])CC(P(=O)(O)O)P(=O)(O)O (stereo not drawn)
- Activity (Vero): Non-toxic
- EC50 (Toxoplasma gondii): 5 µM
- IC50 [1]: 0.009 µM
- EC50 (Trypanosoma cruzi): > 20 µM
- IC50 [2]: > 10 µM

Structure (SMILES): CCCSCC(P(=O)(O)O)P(=O)(O)O
- Activity (Vero): Non-toxic
- EC50 (Toxoplasma gondii): > 10 µM
- IC50 [1]: 0.066 µM
- EC50 (Trypanosoma cruzi): > 20 µM
- IC50 [2]: 0.925 µM

Structure (SMILES): CCCCCCCC[S+](C)CC(P(=O)(O)O)P(=O)(O)O.F[B-](F)(F)F (stereo not drawn)
- Activity (Vero): Non-toxic
- EC50 (Toxoplasma gondii): 7 µM
- IC50 [1]: 0.013 µM
- EC50 (Trypanosoma cruzi): > 20 µM
- IC50 [2]: 0.04 µM

Structure (SMILES): CCCCCCCCSCC(P(=O)(O)O)P(=O)(O)O
- Activity [4]: Non-toxic
- Activity (Vero): Non-toxic
- EC50 (Toxoplasma gondii): 2.6 µM
- IC50 [1]: 0.024 µM
- EC50 (Trypanosoma cruzi): 15.8 µM
- IC50 [2]: 6.39 µM

Structure (SMILES): CCCCCCCCCSCC(P(=O)(O)O)P(=O)(O)O
- Activity [5]: Non-toxic
- Activity (Vero): Non-toxic
- EC50 (Toxoplasma gondii): 1.2 µM
- IC50 [1]: 0.025 µM
- EC50 (Trypanosoma cruzi): 12.8 µM
- IC50 [2]: 1.7 µM

Structure (SMILES): CCCCSCC(P(=O)(O)O)P(=O)(O)O
- Activity (Vero): Non-toxic
- EC50 (Toxoplasma gondii): > 10 µM
- IC50 [1]: 0.048 µM
- EC50 (Trypanosoma cruzi): > 20 µM
- IC50 [2]: 0.789 µM

Structure (SMILES): CCCCCC(C)NCC(P(=O)(O)O)P(=O)(O)O (stereo not drawn)
- Activity (Vero): Non-toxic
- EC50 (Toxoplasma gondii): 11.4 µM
- IC50 [1]: < 1 µM
- EC50 (Trypanosoma cruzi): > 20 µM
- IC50 [2]: > 10 µM

Structure (SMILES): O=C(Cn1ccnc1[N+](=O)[O-])NCc1ccccc1 [BENZNIDAZOLE]
- EC50 (Trypanosoma cruzi): 1.7 µM

Structure (SMILES): CCCCCCCCCCSCC(P(=O)(O)O)P(=O)(O)O
- Activity (Vero): Non-toxic
- Activity [3]: Non-toxic
- EC50 (Toxoplasma gondii): 1.8 µM
- IC50 [1]: 0.021 µM
- EC50 (Trypanosoma cruzi): > 20 µM
- IC50 [2]: 0.097 µM

Structure (SMILES): CCCCCCCCCC[S+]([O-])CC(P(=O)(O)O)P(=O)(O)O (stereo not drawn)
- Activity (Vero): Non-toxic
- EC50 (Toxoplasma gondii): 7.6 µM
- IC50 [1]: > 10 µM
- EC50 (Trypanosoma cruzi): > 20 µM
- IC50 [2]: > 10 µM

Structure (SMILES): CCCCCCCNCC(O)(P(=O)(O)O)P(=O)(O)O
- Activity (Vero): Non-toxic
- EC50 (Toxoplasma gondii): > 10 µM
- IC50 [1]: > 1 µM
- EC50 (Trypanosoma cruzi): > 20 µM
- IC50 [2]: > 10 µM

Structure (SMILES): CCCCCC[S+]([O-])CC(P(=O)(O)O)P(=O)(O)O (stereo not drawn)
- Activity (Vero): Non-toxic
- EC50 (Toxoplasma gondii): > 10 µM
- IC50 [1]: > 10 µM
- EC50 (Trypanosoma cruzi): > 20 µM
- IC50 [2]: > 10 µM

Structure (SMILES): CCCCCCSCC(P(=O)(O)O)P(=O)(O)O
- Activity (Vero): Non-toxic
- EC50 (Toxoplasma gondii): 6.5 µM
- IC50 [1]: 0.307 µM
- EC50 (Trypanosoma cruzi): > 20 µM
- IC50 [2]: > 10 µM

Structure (SMILES): CCCCCS(=O)(=O)CC(P(=O)(O)O)P(=O)(O)O
- Activity (Vero): Non-toxic
- EC50 (Toxoplasma gondii): > 10 µM
- IC50 [1]: > 10 µM
- EC50 (Trypanosoma cruzi): > 20 µM
- IC50 [2]: > 10 µM

Structure (SMILES): CCSCC(P(=O)(O)O)P(=O)(O)O
- Activity (Vero): Non-toxic
- EC50 (Toxoplasma gondii): > 10 µM
- IC50 [1]: 1.83 µM
- EC50 (Trypanosoma cruzi): > 20 µM
- IC50 [2]: 0.627 µM

Structure (SMILES): CCCCC[S+]([O-])CC(P(=O)(O)O)P(=O)(O)O (stereo not drawn)
- Activity (Vero): Non-toxic
- EC50 (Toxoplasma gondii): > 10 µM
- IC50 [1]: > 10 µM
- EC50 (Trypanosoma cruzi): > 20 µM
- IC50 [2]: > 10 µM

Structure (SMILES): CCCC[S+]([O-])CC(P(=O)(O)O)P(=O)(O)O (stereo not drawn)
- Activity (Vero): Non-toxic
- EC50 (Toxoplasma gondii): > 10 µM
- IC50 [1]: > 10 µM
- EC50 (Trypanosoma cruzi): > 20 µM
- IC50 [2]: > 10 µM

Structure (SMILES): CCCCCCCCC[S+]([O-])CC(P(=O)(O)O)P(=O)(O)O (stereo not drawn)
- Activity [4]: Non-toxic
- Activity (Vero): Non-toxic
- EC50 (Toxoplasma gondii): 1.4 µM
- IC50 [1]: 0.056 µM
- EC50 (Trypanosoma cruzi): 19.4 µM
- IC50 [2]: > 10 µM

Structure (SMILES): O=P(O)(O)C(O)(Cc1cccnc1)P(=O)(O)O [RISEDRONIC ACID]
- EC50 (Toxoplasma gondii): 2.4 µM
- EC50 (Trypanosoma cruzi): 55 µM
